Experimental data taken from ChEMBL document CHEMBL1177873, “Synthesis and evaluation of some new benzothiazole derivatives as potential antimicrobial agents” (Eur J Med Chem, 2010).
Activity calls are given as the source filed them.

Tests used:
Bacillus subtilis [1] = assay: Antibacterial activity against Bacillus subtilis MTCC 441 at 100 ug/ml after 24 hrs by cup-plate method; assay type: functional, organism-based
Method in brief: (§1)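 Cup-plate diffusion in nutrient agar, incubated 24 h at 37 °C. Compounds dissolved in DMF and tested at the single concentration given in the line. DMF served as the solvent control and ciprofloxacin as the reference standard. Read-out is the zone of inhibition diameter in mm.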

Bacillus subtilis [2] = assay: Antibacterial activity against Bacillus subtilis MTCC 441 at 1 ug/ml after 24 hrs by cup-plate method; assay type: functional, organism-based; method in brief: as §1
Bacillus subtilis [3] = assay: Antibacterial activity against Bacillus subtilis MTCC 441 after 24 hrs; assay type: functional; conditions: MTCC 441, 24 h
Method in brief: (§2)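 MIC was taken as the lowest concentration giving 100% growth inhibition relative to a drug-free control, after 24 h at 37 °C in nutrient agar. Compounds were dissolved in DMF, and ciprofloxacin was the reference.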

Escherichia coli [4] = assay: Antibacterial activity against Escherichia coli MTCC 443 at 1 ug/ml after 24 hrs by cup-plate method; assay type: functional, organism-based; method in brief: as §1
Bacillus subtilis [5] = assay: Antibacterial activity against Bacillus subtilis MTCC 441 at 10 ug/ml after 24 hrs by cup-plate method relative to ciprofloxacin; assay type: functional, organism-based
Streptomyces griseus [6] = assay: Antibacterial activity against Streptomyces griseus MTCC 1540 at 10 ug/ml after 24 hrs by cup-plate method relative to ciprofloxacin; assay type: functional, organism-based
Streptomyces griseus [7] = assay: Antibacterial activity against Streptomyces griseus MTCC 1540 at 100 ug/ml after 24 hrs by cup-plate method; assay type: functional, organism-based; method in brief: as §1
Streptomyces griseus [8] = assay: Antibacterial activity against Streptomyces griseus MTCC 1540 after 24 hrs; assay type: functional; conditions: MTCC 1540, 24 h; method in brief: as §2
Bacillus subtilis [9] = assay: Antibacterial activity against Bacillus subtilis MTCC 441 at 200 ug/ml after 24 hrs by cup-plate method; assay type: functional, organism-based; method in brief: as §1
Escherichia coli [10] = assay: Antibacterial activity against Escherichia coli MTCC 443 after 24 hrs; assay type: functional; conditions: MTCC 443, 24 h; method in brief: as §2
Bacillus subtilis [11] = assay: Antibacterial activity against Bacillus subtilis MTCC 441 at 500 ug/ml after 24 hrs by cup-plate method; assay type: functional, organism-based; method in brief: as §1
Candida albicans = assay: Antifungal activity against Candida albicans MTCC 227 at 30 ug/ml after 48 hrs by cup-plate method; assay type: functional; conditions: MTCC 227, 48 h, read-out: DIZ
Method in brief: (§3)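 Cup-plate diffusion on Sabouraud's dextrose agar, incubated 48 h at 28 °C. Compounds in DMF, which also served as the control, with fluconazole as the reference standard.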

Escherichia coli [12] = assay: Antibacterial activity against Escherichia coli MTCC 443 at 10 ug/ml after 24 hrs by cup-plate method relative to ciprofloxacin; assay type: functional, organism-based
Streptomyces griseus [13] = assay: Antibacterial activity against Streptomyces griseus MTCC 1540 at 500 ug/ml after 24 hrs by cup-plate method; assay type: functional, organism-based; method in brief: as §1
Escherichia coli [14] = assay: Antibacterial activity against Escherichia coli MTCC 443 at 100 ug/ml after 24 hrs by cup-plate method relative to ciprofloxacin; assay type: functional, organism-based
Escherichia coli [15] = assay: Antibacterial activity against Escherichia coli MTCC 443 at 500 ug/ml after 24 hrs by cup-plate method; assay type: functional, organism-based; method in brief: as §1
Streptomyces griseus [16] = assay: Antibacterial activity against Streptomyces griseus MTCC 1540 at 1 ug/ml after 24 hrs by cup-plate method; assay type: functional, organism-based; method in brief: as §1
Aspergillus niger = assay: Antifungal activity against Aspergillus niger MTCC 282 at 30 ug/ml after 48 hrs by cup-plate method; assay type: functional; conditions: MTCC 282, 48 h, read-out: DIZ; method in brief: as §3
Escherichia coli [17] = assay: Antibacterial activity against Escherichia coli MTCC 443 at 200 ug/ml after 24 hrs by cup-plate method; assay type: functional, organism-based; method in brief: as §1
Streptomyces griseus [18] = assay: Antibacterial activity against Streptomyces griseus MTCC 1540 at 200 ug/ml after 24 hrs by cup-plate method; assay type: functional, organism-based; method in brief: as §1
Streptomyces griseus [19] = assay: Antibacterial activity against Streptomyces griseus MTCC 1540 at 100 ug/ml after 24 hrs by cup-plate method relative to ciprofloxacin; assay type: functional, organism-based
Bacillus subtilis [20] = assay: Antibacterial activity against Bacillus subtilis MTCC 441 at 100 ug/ml after 24 hrs by cup-plate method relative to ciprofloxacin; assay type: functional, organism-based
Escherichia coli [21] = assay: Antibacterial activity against Escherichia coli MTCC 443 at 10 ug/ml after 24 hrs by cup-plate method; assay type: functional, organism-based; method in brief: as §1
Escherichia coli [22] = assay: Antibacterial activity against Escherichia coli MTCC 443 at 100 ug/ml after 24 hrs by cup-plate method; assay type: functional, organism-based; method in brief: as §1
Bacillus subtilis [23] = assay: Antibacterial activity against Bacillus subtilis MTCC 441 at 10 ug/ml after 24 hrs by cup-plate method; assay type: functional, organism-based; method in brief: as §1
Streptomyces griseus [24] = assay: Antibacterial activity against Streptomyces griseus MTCC 1540 at 10 ug/ml after 24 hrs by cup-plate method; assay type: functional, organism-based; method in brief: as §1
Bacillus subtilis [25] = assay: Antibacterial activity against Bacillus subtilis MTCC 441 at 200 ug/ml after 24 hrs by cup-plate method relative to ciprofloxacin; assay type: functional, organism-based
Streptomyces griseus [26] = assay: Antibacterial activity against Streptomyces griseus MTCC 1540 at 200 ug/ml after 24 hrs by cup-plate method relative to ciprofloxacin; assay type: functional, organism-based
Escherichia coli [27] = assay: Antibacterial activity against Escherichia coli MTCC 443 at 200 ug/ml after 24 hrs by cup-plate method relative to ciprofloxacin; assay type: functional, organism-based

Oc1ccc(/C=N/n2c(S)nnc2CCNc2nc3ccccc3s2)cc1
active: Activity (Bacillus subtilis [1]) | Activity (Streptomyces griseus [7]) | Activity (Bacillus subtilis [9]) | Activity (Bacillus subtilis [11]) | Activity (Streptomyces griseus [13]) | Activity (Escherichia coli [14]) | Activity (Escherichia coli [15]) | Activity (Escherichia coli [17]) | Activity (Streptomyces griseus [18])
inactive: Activity (Bacillus subtilis [2]) | Activity (Escherichia coli [4]) | Activity (Bacillus subtilis [5]) | Activity (Streptomyces griseus [6]) | Activity (Escherichia coli [12]) | Activity (Streptomyces griseus [16])
200 µg/mL: MIC (Escherichia coli [10])
10 mm: zone of inhibition at 30 µg/mL (Aspergillus niger)
100 µg/mL: MIC (Bacillus subtilis [3]) | MIC (Streptomyces griseus [8])
22 mm: zone of inhibition at 30 µg/mL (Candida albicans)

O=[N+]([O-])c1ccccc1/C=N/n1c(S)nnc1CCNc1nc2ccccc2s1
active: Activity (Streptomyces griseus [19]) | Activity (Bacillus subtilis [9]) | Activity (Bacillus subtilis [11]) | Activity (Bacillus subtilis [20]) | Activity (Streptomyces griseus [13]) | Activity (Escherichia coli [14]) | Activity (Escherichia coli [15]) | Activity (Escherichia coli [17]) | Activity (Streptomyces griseus [18])
200 µg/mL: MIC (Bacillus subtilis [3]) | MIC (Streptomyces griseus [8]) | MIC (Escherichia coli [10])
10 mm: zone of inhibition at 30 µg/mL (Aspergillus niger)
inactive: Activity (Bacillus subtilis [2]) | Activity (Escherichia coli [4]) | Activity (Bacillus subtilis [5]) | Activity (Streptomyces griseus [6]) | Activity (Streptomyces griseus [16]) | Activity (Escherichia coli [21])
< 10 mm: zone of inhibition at 30 µg/mL (Candida albicans)

O=C(O)c1cn(C2CC2)c2cc(N3CCNCC3)c(F)cc2c1=O [CIPROFLOXACIN]
inactive: Activity (Bacillus subtilis [2]) | Activity (Escherichia coli [4]) | Activity (Streptomyces griseus [16])
active: Activity (Escherichia coli [22]) | Activity (Bacillus subtilis [1]) | Activity (Streptomyces griseus [7]) | Activity (Bacillus subtilis [9]) | Activity (Bacillus subtilis [11]) | Activity (Streptomyces griseus [13]) | Activity (Escherichia coli [15]) | Activity (Bacillus subtilis [23]) | Activity (Escherichia coli [21]) | Activity (Escherichia coli [17]) | Activity (Streptomyces griseus [24]) | Activity (Streptomyces griseus [18])
10 µg/mL: MIC (Bacillus subtilis [3]) | MIC (Streptomyces griseus [8])

OC(Cn1cncn1)(Cn1cncn1)c1ccc(F)cc1F [FLUCONAZOLE]
22 mm: zone of inhibition at 30 µg/mL (Candida albicans) | zone of inhibition at 30 µg/mL (Aspergillus niger)

O=[N+]([O-])c1cccc(/C=N/n2c(S)nnc2CCNc2nc3ccccc3s2)c1
active: Activity (Streptomyces griseus [19]) | Activity (Bacillus subtilis [9]) | Activity (Bacillus subtilis [11]) | Activity (Bacillus subtilis [20]) | Activity (Streptomyces griseus [13]) | Activity (Escherichia coli [15]) | Activity (Escherichia coli [17]) | Activity (Streptomyces griseus [18])
200 µg/mL: MIC (Bacillus subtilis [3]) | MIC (Streptomyces griseus [8]) | MIC (Escherichia coli [10])
10 mm: zone of inhibition at 30 µg/mL (Candida albicans)
inactive: Activity (Bacillus subtilis [2]) | Activity (Escherichia coli [4]) | Activity (Escherichia coli [12]) | Activity (Escherichia coli [14]) | Activity (Streptomyces griseus [16]) | Activity (Bacillus subtilis [23]) | Activity (Streptomyces griseus [24])
< 10 mm: zone of inhibition at 30 µg/mL (Aspergillus niger)

COc1ccc(/C=N/n2c(S)nnc2CCNc2nc3ccccc3s2)cc1OC
active: Activity (Escherichia coli [22]) | Activity (Streptomyces griseus [7]) | Activity (Bacillus subtilis [11]) | Activity (Streptomyces griseus [13]) | Activity (Escherichia coli [15]) | Activity (Escherichia coli [17]) | Activity (Streptomyces griseus [18])
Active: Activity (Bacillus subtilis [25])
100 µg/mL: MIC (Streptomyces griseus [8]) | MIC (Escherichia coli [10])
22 mm: zone of inhibition at 30 µg/mL (Candida albicans) | zone of inhibition at 30 µg/mL (Aspergillus niger)
inactive: Activity (Bacillus subtilis [2]) | Activity (Escherichia coli [4]) | Activity (Bacillus subtilis [20]) | Activity (Streptomyces griseus [16]) | Activity (Bacillus subtilis [23]) | Activity (Escherichia coli [21]) | Activity (Streptomyces griseus [24])
500 µg/mL: MIC (Bacillus subtilis [3])

CN(C)c1ccc(/C=N/n2c(S)nnc2CCNc2nc3ccccc3s2)cc1
100 µg/mL: MIC (Bacillus subtilis [3]) | MIC (Streptomyces griseus [8]) | MIC (Escherichia coli [10])
10 mm: zone of inhibition at 30 µg/mL (Aspergillus niger)
16 mm: zone of inhibition at 30 µg/mL (Candida albicans)
active: Activity (Escherichia coli [22]) | Activity (Bacillus subtilis [1]) | Activity (Streptomyces griseus [7]) | Activity (Bacillus subtilis [9]) | Activity (Bacillus subtilis [11]) | Activity (Escherichia coli [12]) | Activity (Streptomyces griseus [13]) | Activity (Escherichia coli [15]) | Activity (Escherichia coli [17]) | Activity (Streptomyces griseus [18])
inactive: Activity (Bacillus subtilis [2]) | Activity (Escherichia coli [4]) | Activity (Bacillus subtilis [5]) | Activity (Streptomyces griseus [16]) | Activity (Streptomyces griseus [24])

Sc1nnc(CCNc2nc3ccccc3s2)n1/N=C/c1ccccc1Cl
22 mm: zone of inhibition at 30 µg/mL (Candida albicans)
16 mm: zone of inhibition at 30 µg/mL (Aspergillus niger)
inactive: Activity (Bacillus subtilis [2]) | Activity (Escherichia coli [4]) | Activity (Streptomyces griseus [7]) | Activity (Bacillus subtilis [20]) | Activity (Streptomyces griseus [16])
200 µg/mL: MIC (Bacillus subtilis [3]) | MIC (Streptomyces griseus [8]) | MIC (Escherichia coli [10])
active: Activity (Bacillus subtilis [5]) | Activity (Streptomyces griseus [6]) | Activity (Bacillus subtilis [9]) | Activity (Bacillus subtilis [11]) | Activity (Escherichia coli [12]) | Activity (Streptomyces griseus [13]) | Activity (Escherichia coli [14]) | Activity (Escherichia coli [15]) | Activity (Escherichia coli [17]) | Activity (Streptomyces griseus [18])

Sc1nnc(CCNc2nc3ccccc3s2)n1/N=C/c1ccccc1
active: Activity (Streptomyces griseus [26]) | Activity (Escherichia coli [27]) | Activity (Bacillus subtilis [11]) | Activity (Streptomyces griseus [13]) | Activity (Escherichia coli [15]) | Activity (Bacillus subtilis [25])
inactive: Activity (Bacillus subtilis [2]) | Activity (Escherichia coli [4]) | Activity (Streptomyces griseus [7]) | Activity (Bacillus subtilis [20]) | Activity (Escherichia coli [14]) | Activity (Streptomyces griseus [16]) | Activity (Bacillus subtilis [23]) | Activity (Escherichia coli [21]) | Activity (Streptomyces griseus [24])
22 mm: zone of inhibition at 30 µg/mL (Candida albicans)
500 µg/mL: MIC (Bacillus subtilis [3]) | MIC (Streptomyces griseus [8]) | MIC (Escherichia coli [10])
16 mm: zone of inhibition at 30 µg/mL (Aspergillus niger)
